# TAAR1 ag: human TAAR1 agonists, primary screen, Fluo-8 calcium fluorescence, CHO RD-HGA16 cells; activation, % at 3 µM; actives 0.99% (n = 360,000); Trace amine-associated receptor 1 (Homo sapiens), Q96RJ0; vehicle wells 0%, saturating PEA agonist 100%; AID 624467, 2012;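 active means activation above the mean activation of all test compounds in the run plus 3 SD, cut at about 38% in these data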
#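 test system = CHO RD-HGA16 cells carrying human TAAR1 plus Gα16 | schedule = 17-24 h seeding, 75 min 37 °C dye, 30 min RT | compound dosing = 3 µM single concentration | control set = DMSO and PEA EC100 | replicates = n 1 | signal = Fluo-8 fluorescence, 5 s baseline then 140 s kinetic read | measure = percent activation vs PEA EC100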
# V1aR counter: agonists of human V1a receptor, primary screen, counter-screen for OXTR agonist project, fluorescence, CHO-V1R cells. activation, % at 3 µM. actives 0.25% (n = 320,000). AID 2797, 2010. Fluo-8 calcium fluorescence, agonist mode; 0% DMSO, 100% 3 nM vasopressin. Vasopressin V1a receptor (Homo sapiens), P37288;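 active means activation above the mean activation of all tested compounds plus 3 SD, per screening run, cut at about 20% in these data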;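 further: signal is peak over basal fluorescence ratio across a 100 second FLIPR read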
# Target sequence (P37288 whole entry, looked up): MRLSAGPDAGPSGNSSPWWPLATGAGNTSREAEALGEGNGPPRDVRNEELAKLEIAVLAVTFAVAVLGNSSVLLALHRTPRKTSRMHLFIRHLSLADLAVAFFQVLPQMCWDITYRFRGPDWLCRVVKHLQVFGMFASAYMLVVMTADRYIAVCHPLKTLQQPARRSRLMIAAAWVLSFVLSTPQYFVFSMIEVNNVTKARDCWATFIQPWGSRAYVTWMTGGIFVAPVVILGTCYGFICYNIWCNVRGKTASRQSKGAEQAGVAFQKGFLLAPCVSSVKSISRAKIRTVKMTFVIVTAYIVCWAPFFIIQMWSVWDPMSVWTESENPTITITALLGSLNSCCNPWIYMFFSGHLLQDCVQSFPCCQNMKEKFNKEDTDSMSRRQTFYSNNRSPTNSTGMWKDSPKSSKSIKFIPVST
# OXTR potentiator: human OXTR potentiators, primary screen, fluorescence, CHO-OTR cells, Fluo-8 calcium; actives 0.061% (n = 320,000); Fluo-8 calcium fluorescence, potentiator mode; 0% = oxytocin EC15, 100% = EC100; activation, % at 3 µM; Oxytocin receptor (Homo sapiens), P30559; AID 2445, 2010;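 active means activation above that plate's cutoff, the mean activation of tested compounds plus 3 SD, cut at about 6.6% in these data, passing the limit was not always enough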;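 further: 100% uses oxytocin at 75 nM as the full agonist control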
#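 System: human OTR in CHO cells / Also added: sub-maximal oxytocin, roughly EC15 / Control set: EC15 oxytocin low, 75 nM oxytocin high / Schedule: 6 min compound pre-incubation at room temperature, 100 s kinetic read / Compound: single-point 3.0 µM / Replication: singlicate / Technique: Fluo-8 calcium dye fluorescence / Read-out basis: % activation of max/min ratio relative to oxytocin controls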
# OXTR ag: human OXTR agonists, primary screen, fluorescence, CHO-OTR cells, Fluo-8 calcium; activation, % at 3 µM; actives 0.32% (n = 320,000); Fluo-8 calcium fluorescence; normalized: DMSO 0%, oxytocin 100%;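 active means activation above the mean of all tested compounds plus 3 SD, cutoff set per screening run, cut at about 20% in these data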;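 further: peak over basal fluorescence ratio from a 100 s FLIPR kinetic read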
# TAAR1 antag: human TAAR1 antagonists, primary screen, Fluo-8 calcium fluorescence, CHO RD-HGA16 cells; Trace amine-associated receptor 1 (Homo sapiens), Q96RJ0; antagonist; inhibition, % at 3 µM; actives 1.5% (n = 360,000); AID 624466, 2012;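 active means inhibition above a per-plate cutoff, the mean inhibition of test compounds on that plate plus 3 SD, cut at about 49% in these data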;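 further: 0% = DMSO plus EC80 beta-PEA response and 100% = DMSO alone without agonist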
#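 Test system – hTAAR1-expressing CHO RD-HGA16 cells, Gα16-coupled · Also added – β-PEA at EC80 concentration, post-compound challenge · Compound – 3 µM, single point · Incubation – dye loading 75 min at 37 °C, then 30 min room temperature · Measured by – Fluo-8 intracellular calcium dye fluorescence, real-time kinetic reads · Benchmarks – vehicle and agonist controls · Replicates – singlicate, one well per test compound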
# nonsel antag count: nonselective antagonists in TAAR1 counter-screen cells, counter-screen for hTAAR1 antagonist project, cell-based, fluorescence, calcium; shares compounds with TAAR1 antag; counterscreen cell line, antagonist mode; actives 77% (n = 2,400); inhibition, % at 3 µM; in the data active means inhibition above about 22%;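 further: CHO-Ga16 host cells stimulated with ATP at an EC80 level; 0% = agonist EC80 plus vehicle and 100% = vehicle without agonist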
# TAAR1 antag conf: human TAAR1 antagonists, retest of hits, confirmation, cell-based, fluorescence; TAAR1-expressing cells, fluorescence antagonist read-out; inhibition, % at 3 µM; shares compounds with TAAR1 antag; actives 40% (n = 2,400); in the data active means inhibition above about 49%;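 further: CHO-Ga16 host cells challenged with agonist PEA near its EC80; 0% = agonist at EC80 plus vehicle and 100% = vehicle with no agonist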
# Ga16 nonsel ag: calcium activation in Ga16-expressing cells, counter-screen for TAAR1 antagonist project, cell-based, fluorescence; activation, % at 3 µM; shares compounds with TAAR1 antag; actives 18% (n = 2,400); agonist counterscreen; in the data active means activation above about 12%;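 further: 0% = vehicle wells and 100% = saturating stimulus response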
# TAAR1 ag counter: TAAR1 activation by candidate antagonists – cell-based, fluorescence, counter-screen for TAAR1 antagonist project | AID 651955, 2012 | shares compounds with TAAR1 antag | activation, % at 3 µM | hTAAR1 cell line, agonist mode | actives 2% (n = 2,400); in the data active means activation above about 37%;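 further: CHO cells stably expressing TAAR1 with calcium dye readout; 0% = DMSO vehicle and 100% = full agonist response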
# Active calls of the source: *; . = not tested or not shown. Sampled rows, rich in hits. Any-hit rate of the full collection: about 2.3%.
SMILES,TAAR1 ag,V1aR counter,OXTR potentiator,OXTR ag,TAAR1 antag,nonsel antag count,TAAR1 antag conf,Ga16 nonsel ag,TAAR1 ag counter
Cc1ccc(/C=N/NC(=O)c2ccccc2OCc2cccc(Br)c2)o1,8.5,2.5,-9.4,-1.9,58.5*,20.5,57.8*,6.5,29.4
NC(=O)/C(=C\c1ccccc1)NC(=O)c1ccc(NC(=O)c2ccccc2)cc1,0.1,0.7,-4.1,1.4,1.1,.,.,.,.
O=C(OCC#CCSc1nnc(-c2cccc3ccccc23)o1)c1cccc2[nH]ccc12,11.0,0.7,-1.9,0.6,51.2*,15.8,25.4,2.1,0.4
Cc1ccccc1N(C(=O)c1snc(C(N)=O)c1N)C(C(=O)NCc1ccccc1)c1ccc(O)cc1 (centres undefined),26.6,1.8,-19.4,0.0,64.1*,29.8*,54.5*,9.8,12.7
Cc1ccc(S(=O)(=O)N2CCCCC2)cc1NC(=O)COC(=O)c1ccc(O)cc1,3.1,1.9,-16.0,4.3,12.3,.,.,.,.
Cc1nc(NC(=O)C2CC2)sc1C(=O)Nc1ccccc1Cl,5.7,.,.,.,17.0,.,.,.,.
O=C(Nc1cccc(S(=O)(=O)C(F)F)c1)c1ccc(S(=O)(=O)N2CCCCC2)cc1,15.4,5.4,-5.2,1.3,63.5*,35.3*,36.6,9.2,3.8
CC(=O)c1sc(NC(=O)CCCc2nc3ccccc3c(=O)[nH]2)nc1-c1ccccc1,6.0,0.4,-4.9,0.1,20.1,.,.,.,.
Cc1nn(-c2ccccc2)nc1C(=O)NNC(=O)c1ccc(C(F)(F)F)cc1,-1.8,-0.5,-3.9,-2.8,-17.1,.,.,.,.
COc1ccc(S(=O)(=O)N2CCN(C(=S)NC3CCCCC3)CC2)cc1,1.9,-0.1,-1.0,-0.1,2.0,.,.,.,.
CC(C)Oc1cc(F)ccc1-c1cc(C(=O)Nc2ccc(C(C)C)cc2)[nH]n1,-1.0,.,.,.,27.8,.,.,.,.
O=C(Nc1cccc(S(=O)(=O)N2CCCCCC2)c1)c1cncc(Br)c1,9.9,6.7,-10.0,4.3,61.0*,37.4*,53.0*,10.5,14.5
CCOC(=O)c1ccc(NC(=O)C2CCCN(S(=O)(=O)c3ccc(F)cc3)C2)cc1 (centres undefined),19.8,5.2,-10.3,6.8,67.0*,39.5*,62.4*,12.7*,14.2
COc1ccc(/C=N/NC(=O)c2cccc(NC(=O)c3ccccc3Cl)c2)c(OC)c1,5.8,-0.5,1.0,-1.2,59.6*,24.2*,45.4,4.9,2.2
Cc1ccccc1C(=O)Oc1ccc(Sc2ccc(O)cc2)cc1,9.8,0.1,-13.6,-0.8,60.7*,18.4,14.6,-0.9,0.0
COc1ccc(-c2cc(C(=O)NNC(=O)c3csc(N4CCOCC4)n3)c3ccccc3n2)cc1,9.3,0.8,-4.6,-0.2,60.8*,30.1*,44.6,6.5,5.2

# Assay outcomes as filed in PubChem.
